Shown are actives, neighbours in structure and some others; about 2.1% of the full set was active somewhere.
SUMO Mot1 rescue: inhibitors of SUMOylation pathway: yeast Mot1-301 growth rescue | S. cerevisiae Mot1-301 growth rescue, ATP luminescence, 38.5C; percent above DMSO median, 100 means doubled | actives 1% (n = 320,000) | growth rescue, % at 18.8 µM;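 active = every valid replicate shows activation above 250% relative to neutral control wells; inactive = the rest, any valid replicate at or below 250%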
ARNT TACC3 PPI: ARNT/TACC3 interaction disruption. Q9Y6A5. actives 0.66% (n = 390,000). inhibition, % at 9.99 µM. AlphaScreen His-ARNT PAS-B/GST-TACC3 binding, luminescence; TACC3 fragment carries E629A point mutation. AID 623870;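 active = mean inhibition of replicates at least 50% and at least half of replicates each reaching 50%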
RTF Ca sens act: cardiac RTF calcium sensitization; IANBD-labeled TnC RTF fluorescence at EC20 calcium; 0% EC20 calcium, 100% full calcium; activation, % at 7.2 µM; actives 0.24% (n = 340,000); AID 493008;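 active = activation above the mean over all tested compounds plus 3 SD, cut at about 30% in these data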;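 note: rise in fluorescence read as greater calcium sensitivity of cardiac thin filaments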
UCH37 DUB inh: inhibitors of human deubiquitinating enzyme UCH37 | Q9Y5K5 | purified proteasome/UCH37, Ub-AMC cleavage fluorescence | inhibition, % (concentration not given with the values) | actives 0.33% (n = 330,000) | AID 588478;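 active = mean inhibition over replicate wells above about 20%, limit read from the data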
Target sequence (Q9Y5K5 whole entry, looked up): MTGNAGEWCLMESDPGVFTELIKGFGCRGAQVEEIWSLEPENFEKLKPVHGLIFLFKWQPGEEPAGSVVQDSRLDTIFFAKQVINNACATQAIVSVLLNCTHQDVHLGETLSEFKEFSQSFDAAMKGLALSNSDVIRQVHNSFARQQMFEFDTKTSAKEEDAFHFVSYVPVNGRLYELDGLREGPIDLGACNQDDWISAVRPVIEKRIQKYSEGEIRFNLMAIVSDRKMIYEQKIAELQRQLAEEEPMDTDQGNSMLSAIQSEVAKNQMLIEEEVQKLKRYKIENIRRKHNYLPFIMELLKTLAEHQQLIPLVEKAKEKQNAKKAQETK
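Reagent: Ub-AMC substrate; assay system: Proteasome-associated human UCH37 deubiquitinase; controls: no-proteasome and no-compound wells; read-out: % inhibition of Ub-AMC cleavage fluorescence; timing: 30 min preincubation with enzyme, 25 min cleavage at room temperature; signal: AMC fluorescence from Ub-AMC cleavage, excitation 355 nm, emission 460 nm; buffer or medium: Tris-HCl pH 7.4 plus ovalbumin, ATP-MgCl2, DTT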
Efflux pump inh: antifungal efflux pump inhibition, Nile Red retention; inhibition, % at 10 µM; AID 485275; actives 0.44% (n = 330,000); S. cerevisiae Candida pump triplex;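 active = plate passing quality check with inhibition over a set limit, or well fluorescence over plate mean plus 4 SD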;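 note: Nile Red retained in pooled yeast measured as flow cytometry median fluorescence; higher means more Nile Red kept so more efflux inhibition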
RTF Ca sens inh: cardiac RTF calcium desensitization. inhibition, % at 7.15 µM. P19429+P45379. actives 0.12% (n = 340,000). IANBD-labeled cardiac RTF, Ca2+ fluorescence;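 active = inhibition above the mean inhibition of all tested compounds plus 3 SD, cut at about 17% in these data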;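 note: assay run at fixed EC70 calcium of 1.6 mM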
Mot1 SUMO dose: SUMO pathway inhibitors in yeast Mot1-301 growth; shares compounds with SUMO Mot1 rescue; S. cerevisiae Mot1-301 galactose growth, ATP luminescence, 24 h; -100 = growth of slx-deleted rescue strain; growth activity, percent, % at 42 µM; 2,300 tested, under 10 active;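 active = Signal drops as the depositor expects, and the fitted half-maximal dose is no more than ten times the top valid tested dose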;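 note: more negative values mean stronger growth rescue toward the control strain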
A number is an active result; . = inactive; / = no result shown; + = active, no number.

SMILES	SUMO Mot1 rescue	ARNT TACC3 PPI	RTF Ca sens act	UCH37 DUB inh	Efflux pump inh	RTF Ca sens inh	Mot1 SUMO dose
Cc1ccccc1P(=O)(CO)c1ccccc1C	414	.	.	.	.	.	.
COc1ccc(C=NNC(=O)C2c3ccccc3-c3ccccc32)cc1	/	/	/	.	/	/	/
N#Cc1c(NC(=O)c2ccc([N+](=O)[O-])o2)sc2c1CCC2	466	/	.	.	.	.	.
CC(C)CC(c1nnnn1C1CCCCC1)N1CCN(C(=O)c2ccco2)CC1 (centres undefined)	706	.	.	.	.	.	.
CCCCCC(=O)Nc1nnn(CCC)n1	+	.	.	.	.	.	.
CCOC(=O)N1CCN(c2nnnn2-c2ccccc2)CC1	366.2	.	.	.	.	.	.
COc1ccc(NC(=O)CN2C(=O)c3ccccc3S2(=O)=O)cc1OC	403.5	.	.	.	.	.	.
CON=C(CS(=O)(=O)c1ccc(C)cc1)c1ccc(OC)cc1	/	/	/	.	/	/	/
COc1ccc(C=NNC(=O)c2nc(-c3ccccc3)n(-c3ccccc3)n2)cc1OC	/	/	/	.	/	/	/
COc1ccc(OC)c(C=NNC(=O)c2cc[n+](CC(=O)c3ccccc3)cc2)c1	/	/	/	.	/	/	/
C=CCn1c(SCc2cc(=O)n3ccsc3n2)nc2cc(Cl)ccc2c1=O	.	.	.	.	.	.	/
CCOc1ccc(NC(=O)CCC(=O)NN=C2CCCc3ccccc32)cc1	/	/	/	.	/	/	/
CC(=O)Nc1ccc(S(=O)(=O)Nc2cccn(Cc3ccc(C)cc3)c2=O)cc1	.	.	.	.	.	.	/
Cc1ccc(CNC(=O)c2ccc(N3CCC4(CC3)CC(c3ccccc3)=NO4)c(NC(=O)c3cccc(C)c3)c2)cc1	947	/	.	/	.	.	.
O=C1CSC(c2ccc(F)c(F)c2)N1c1ccccc1F (centres undefined)	891	.	.	.	.	.	.
CC1CC2=C(CC1C=NNC(N)=S)C(C)(C)CCC2 (centres undefined)	/	/	/	.	/	/	/
Cc1cc(C(=O)NN)n[nH]1	590	.	.	.	.	.	.
CSc1sc(C#N)c2c1C(=NO)CCC2	/	/	/	.	/	/	/
O=c1cc(C(F)(F)F)c2sc(N3CCCCC3)nc2[nH]1	429.3	/	.	.	.	.	.
O=C(Nc1ccccc1F)c1ccc([N+](=O)[O-])s1	.	.	.	.	.	.	/
O=C(Nc1ccc2ccccc2c1)N1CCCN(CCOc2ccccc2)CC1	425	.	.	.	.	.	.
COc1cc(C=NNc2cc(C)nc(NS(=O)(=O)c3ccc(C)cc3)n2)ccc1O	/	/	/	.	/	/	/
C(=NNc1ncnc2nc[nH]c12)c1cccs1	/	/	/	.	/	/	/
O=C(CCSc1nnc(-c2ccncc2)o1)Nc1ccc(Cl)cc1	450	.	.	.	.	.	.
COc1ccc(-c2nnc(-c3cc4c(ccc5ccccc54)oc3=O)o2)cc1	574	.	.	.	.	.	.
SMILES	SUMO Mot1 rescue	ARNT TACC3 PPI	RTF Ca sens act	UCH37 DUB inh	Efflux pump inh	RTF Ca sens inh	Mot1 SUMO dose
COc1ccc(NC(=O)c2cc3ccccc3oc2=NNS(=O)(=O)c2ccc(C)cc2)cc1	/	/	/	.	/	/	/
CC(C)CCOCc1nc2sc3c(c2c(=O)[nH]1)CCC(C)C3 (centres undefined)	593.2	.	.	.	.	.	.
NNC(=O)c1cc2ccccc2cc1O	.	.	.	.	.	.	/
Cc1nc2ccccc2cc1C(=O)NN=Cc1ccco1	/	/	/	.	/	/	/
Cc1ccc(N2CCN(C(=O)C3CCCN(c4ncnc5c4nc4n5CCCCC4)C3)CC2)c(C)c1 (centres undefined)	.	.	.	.	.	.	/
CCOC(=O)NC1(Nc2ccc(C)cc2)Oc2ccccc2O1	445	.	.	.	.	.	.
COc1ccc(-c2[nH]ncc2CNCCn2cccn2)c(F)c1	+	.	.	/	.	.	.
COc1cc2[nH]c(=S)nc(Nc3ccc(NC(C)=O)cc3)c2cc1OC	.	/	.	.	.	.	/
C/C(C=NN1CCN(c2ccc(C)cc2)CC1)=C\c1ccccc1	/	/	/	.	/	/	/
CSc1nsc(SCC(=O)Nc2cccc(NC(C)=O)c2)n1	.	.	.	.	.	.	/
C#CCOc1ccc(C=NO)cc1Cl	/	/	/	.	/	/	/
Cc1cc(C)c2c(c1)C(=NNC(=O)c1ccc(O)cc1)CCC2	/	/	/	.	/	/	/
COc1ccc(C(=O)NC(=S)Nc2ccc(CN3CCCCC3)cc2)cc1Cl	636	.	.	/	.	.	.
O=C1OCc2cc(NS(=O)(=O)c3cccs3)ccc21	410.6	.	.	.	.	.	.
CCOC(=O)C1ON2CCCCC2C1(O)C(F)(F)F (centres undefined)	528	.	.	.	.	.	.
Cc1ccc(NC(=O)C(=O)NCc2ccc(C=NNC(=O)c3c(C)nc4ccccn34)o2)cc1	/	/	/	.	/	/	/
O=C(Nc1cccnc1Cl)c1cc2ccccc2o1	567	.	.	.	.	.	.
Clc1ccc(CNC2CCCC2)c(Cl)c1	.	.	.	.	.	.	/
Cn1nc(C(C)(C)C)c([N+](=O)[O-])c1C(=O)Nc1ccccc1	586	.	.	.	.	.	.
Cc1ccc(NC(=O)C2CC(=O)N/C(=N/N=Cc3ccco3)S2)cc1 (centres undefined)	/	/	/	.	/	/	/
N/C(=N\OC(=O)CCC1CCCC1)c1ccc([N+](=O)[O-])cc1	597.2	.	.	/	.	.	.
CCCOC(=O)C1=C(C)NC2=C(C(=O)CCC2)C1c1cccs1 (centres undefined)	450.5	.	.	.	.	.	.
Cc1nnc2sc(SCc3ccc(Br)cc3)nn2c1=O	.	.	.	.	.	.	/
Cc1cc(C(=O)COC(=O)c2ccc(O)cc2)c(C)n1CC1CCCO1 (centres undefined)	.	.	.	.	.	.	/
COc1ccc(NS(=O)(=O)c2ccc(C)cc2)c([N+](=O)[O-])c1	.	.	.	.	.	.	/
CCc1ccccc1NC(=S)NNC(=O)c1ccccc1Cl	+	.	.	.	.	.	.
CC12CC3(C)CC(C)(C1)CC(C(=O)NC(=S)N1CCCC1)(C2)C3	766	.	.	.	.	.	.
O=C(CCCNC(=O)/C(=C/c1ccccc1F)NC(=O)c1ccccc1)OCc1ccccc1	495.9	.	.	.	.	.	.
O=C(CN1C(=O)CSc2ccccc21)NC1CCCC1	.	.	.	.	.	.	/

Bioassay records as filed in PubChem.
